Results gathered from unrelated publications.
Protocols differ between the studies behind these lines.
FLT3 autoinhibited: Receptor-type tyrosine-protein kinase FLT3, autoinhibited (FLT3, Homo sapiens, UniProt P36888)
FLT3: Receptor-type tyrosine-protein kinase FLT3 (FLT3, Homo sapiens, UniProt P36888)
FLT3 D835Y: Receptor-type tyrosine-protein kinase FLT3 (FLT3, Homo sapiens, UniProt P36888, D835Y)
FLT3 K663Q: Receptor-type tyrosine-protein kinase FLT3 (FLT3, Homo sapiens, UniProt P36888, K663Q)
FLT3 R834Q: Receptor-type tyrosine-protein kinase FLT3 (FLT3, Homo sapiens, UniProt P36888, R834Q)
FLT3 N841I: Receptor-type tyrosine-protein kinase FLT3 (FLT3, Homo sapiens, UniProt P36888, N841I)
FLT3 D835V: Receptor-type tyrosine-protein kinase FLT3 (FLT3, Homo sapiens, UniProt P36888, D835V)
FLT3 ITD: Receptor-type tyrosine-protein kinase FLT3 (FLT3, Homo sapiens, UniProt P36888, ITD)
FLT3 D835H: Receptor-type tyrosine-protein kinase FLT3 (FLT3, Homo sapiens, UniProt P36888, D835H)

Structure (SMILES)	target	effect on	technique	concentration	remaining binding [%]
COc1cnc(Nc2cccc(S(N)(=O)=O)c2)nc1N1CCN(c2ccccc2)C(=O)C1	FLT3 autoinhibited	binding	competition with immobilised ligand	1 µM	100
O=C(c1ccc(Nc2nccc(-c3cc4ccccc4s3)n2)cc1)N1CCC(N2CCCC2)CC1	FLT3	binding	competition with immobilised ligand	1 µM	44
CCCCN(CCCC)C(=O)CN1C[C@@H](c2cc(OC)c3c(c2)OCO3)[C@H](C(=O)O)[C@H]1CC(C)(C)CCC	FLT3 D835Y	cell-free assay	competition with immobilised ligand	1 µM	75.2
O=C(NCCCN1CCOCC1)c1ccc(Nc2nccc(-c3cc4ccccc4s3)n2)cc1	FLT3 D835Y	binding	competition with immobilised ligand	1 µM	18
C=CC(=O)N1CCC(C(=O)NCC(=O)N2CCN(c3nc(-c4cnc(N)nc4C(F)F)nc(N4CCOCC4)n3)CC2)CC1	FLT3 K663Q	binding	competition with immobilised ligand	1 µM	100
N[C@@H]1CCN(c2nccc(-c3cnn4ncccc34)n2)C1	FLT3 R834Q	binding		1 µM	100
O=C(NCCCN1CCOCC1)c1ccc(Nc2ncc(Cl)c(-c3ccc(Cl)s3)n2)cc1	FLT3 N841I	binding	competition with immobilised ligand	1 µM	0.6
O=C(NCC1CCOCC1)c1n[nH]cc1NC(=O)c1c(F)cccc1F	FLT3 R834Q	binding	competition with immobilised ligand	1 µM	77
COc1ccc2c(O[C@@H]3C[C@H]4C(=O)N[C@]5(C(=O)O)CC5/C=C\CCCCC[C@H](NC(=O)OC5CCCC5)C(=O)N4C3)cc(-c3csc(NC(=O)C(C)C)n3)nc2c1C (stereo partly shown)	FLT3 R834Q	cell-free assay	competition with immobilised ligand	1 µM	92
Nc1ncc2c(n1)-c1c([nH]c3ccc(C#CC4CC4)cc13)CCCC2	FLT3 D835Y	binding	competition with immobilised ligand	1 µM	89
CC1CCCN1c1nccc(-c2cnn3ncccc23)n1 (stereo not shown)	FLT3 autoinhibited	binding		1 µM	100
COc1ncc2cc3ccccc3nc2c1C#N	FLT3 autoinhibited	cell-free assay	competition with immobilised ligand	5 µM	100
O=C1CCc2cc(Nc3cc(OC4CCOCC4)c([N+](=O)[O-])cc3Cl)ccc2N1	Receptor-type tyrosine-protein kinase FLT3 (FLT3, Homo sapiens, UniProt P36888, D835V/ITD)	cell-free assay	competition with immobilised ligand	1 µM	78
CNC(=O)[C@@H]1CC[C@@H](n2c(-c3ccc4cnccc4c3)nc3ccc(C(=O)NCc4cccc(C(N)=O)c4)cc32)C1	FLT3 R834Q	binding	competition with immobilised ligand	1 µM	100
CN1CCN(c2ccc(Nc3nccc(-c4ccccc4)n3)cc2C(F)(F)F)CC1	FLT3 D835V	binding		10 µM	0
CCC(=O)N[C@H]1CC[C@@H](C(=O)N(C)c2ccc(-c3nc4ccccc4o3)cc2)C1	FLT3 K663Q	cell-free assay	competition with immobilised ligand	1 µM	88
COc1cnc(Nc2cccc(S(N)(=O)=O)c2)nc1N1CCN(c2ccccc2)CC1	FLT3 R834Q	binding	competition with immobilised ligand	1 µM	54

Structure (SMILES)	target	effect on	technique	concentration	remaining binding [%]
Cc1cnc(Nc2ccc(C(=O)N3CCC(N4CCCC4)CC3)cc2)nc1-c1cc2ccccc2s1	FLT3 ITD	binding	competition with immobilised ligand	1 µM	6.6
Cc1cnn2ncc(-c3ccnc(N(C)C)n3)c2c1	FLT3 D835H	binding		1 µM	100
CS(=O)(=O)N1CCCC(NC(=O)[C@H](CCC2CCCCC2)NC(=O)c2ccc(CNC(=O)c3cnc4ccccn34)cc2)C1 (stereo partly shown)	FLT3 autoinhibited	cell-free assay	competition with immobilised ligand	0.1 µM	93
CN1CCN(c2ccc(Nc3nccc(-c4cccc([N+](=O)[O-])c4)n3)cc2C(F)(F)F)CC1	FLT3 N841I	binding		10 µM	0.05
c1cncc(-c2cccc(Nc3nccc(NC4CCCCC4)n3)c2)c1	FLT3 autoinhibited	binding	competition with immobilised ligand	10 µM	3.6
CS(=O)(=O)c1cc(C2(NC(=O)c3cncc4c3cnn4-c3ccc(F)cc3)CC2)ccn1	FLT3 D835V	cell-free assay	competition with immobilised ligand	1 µM	100
O=C(Nc1c[nH]nc1C(=O)NC1CCNCC1)c1cc(F)cc(F)c1	FLT3 N841I	binding	competition with immobilised ligand	1 µM	100
O=C(c1ccc(Nc2ncc(Cl)c(-c3cc4ccccc4s3)n2)cc1)N1CCC(N2CCCC2)CC1	FLT3 D835Y	binding	competition with immobilised ligand	1 µM	3.7
C[C@@H]1CCN(c2nccc(-c3cnn4ncccc34)n2)C1	FLT3 D835Y	binding		1 µM	100
CCN1CCN(Cc2ccc(C(=O)Nc3ccc(C)c(Oc4ccc5c(c4)CC(=O)N5)c3)cc2C(F)(F)F)CC1	FLT3 D835Y	binding	competition with immobilised ligand	1 µM	100
CN(C)c1nccc(-c2cnc3ncccn23)n1	FLT3	binding		1 µM	100
O=C(c1ccc(Nc2ncc(Cl)c(-c3ccc(Cl)s3)n2)cc1)N1CCC(N2CCCC2)CC1	FLT3 ITD	binding	competition with immobilised ligand	1 µM	0.35
CN(C)c1nccc(-c2cnn3ncccc23)n1	FLT3 D835H	binding		1 µM	100
COCCOc1nc(-c2ccc(Cl)nc2)nc2c1CN(C(=O)c1ncn3ccccc13)CC2	FLT3 D835V	cell-free assay	competition with immobilised ligand	0.1 µM	100
C[C@@H](c1ccc(-n2cnc3c(N)ncnc32)cc1)N1CCc2nn(C)c(Cc3ccccc3)c2C1=O	FLT3 D835Y	binding	competition with immobilised ligand	0.1 µM	100
COc1ccnn2ncc(-c3ccnc(N(C)C)n3)c12	FLT3 N841I	binding		1 µM	100
CC1=C(C#N)C(c2ccc3c(c2)c(NC(=O)c2ccccc2C)nn3C)C(C#N)=C(C)N1	FLT3 K663Q	cell-free assay	competition with immobilised ligand	1 µM	100
